In ChEMBL document CHEMBL4130352, “Ciprofloxacin-nitroxide hybrids with potential for biofilm control” (Eur J Med Chem, 2017):
In brackets after ≈: the same amount, converted by molar mass. Activity calls are given as the source filed them. The calls are words filed in the database; no cut-off is given here.

Experiments:
Pseudomonas aeruginosa [1] = experiment: Antibiofilm activity against Pseudomonas aeruginosa PA14 assessed as removal of biomass at 20 uM preincubated for 24 hrs measured after 2 hrs by SYTO/propidium iodide double-staining-based confocal laser scanning microscopic analysis relative to control; assay type: functional
Pseudomonas aeruginosa [2] = experiment: Antibiofilm activity against Pseudomonas aeruginosa PA14 assessed as total live biofilm biomass eradication at 20 uM preincubated for 24 hrs measured after 2 hrs by SYTO/propidium iodide double-staining-based confocal laser scanning microscopic analysis relative to control; assay type: functional
Pseudomonas aeruginosa [3] = experiment: Effect on Pseudomonas aeruginosa PA14 assessed as dead cells at 20 uM preincubated for 24 hrs measured after 2 hrs (reference value: 4%); assay type: organism-based
Pseudomonas aeruginosa [4] = experiment: Inhibition of planktonic growth of Pseudomonas aeruginosa PA14 after 24 hrs by broth microdilution method; assay type: organism-based; settings: in vitro
In short: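 Broth microdilution in polypropylene microtiter plates. Compounds added as DMSO solutions, inoculum 5×10^5 CFU/mL final, incubated 37 °C for 24 h. MIC taken as the lowest concentration with no visible growth.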

Pseudomonas aeruginosa [5] = experiment: Antibiofilm activity against Pseudomonas aeruginosa PA14 assessed as removal of mature biofilm at 40 uM preincubated for 24 hrs measured after 2 hrs by SYTO/propidium iodide double-staining-based confocal laser scanning microscopic analysis relative to control; assay type: functional
RD = experiment: Cytotoxicity against human RD cells assessed as reduction in cell viability at 5 to 40 uM after 24 hrs by LDH release assay; assay type: cell-based
In short: (§1)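 HEK 293 and RD cells were grown in DMEM with 10% FBS at 37°C, 5% CO2, and seeded the day before at 50,000 (HEK 293) or 20,000 (RD) cells per well. Compounds (5 mM DMSO stock) were added at 5–40 μM for 24 h, with 0.8% DMSO in all wells. LDH release was normalised to untreated cells and 3 h lysis-buffer controls. Run in triplicate.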

Pseudomonas aeruginosa [6] = experiment: Antibiofilm activity against Pseudomonas aeruginosa PA14 assessed as dispersion of bacteria from biofilms at 20 uM after 2 to 3 hrs; assay type: functional, organism-based
In short: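 PA14 biofilms grown 2 days in flow cells at 37°C, then exposed to 20 μM compound. Dispersed cells were collected from chamber effluent at set times, plated on Pseudomonas Isolation Agar and incubated at 37°C. CFU/mL was counted the next day, and fold-change in dispersed viable cells was calculated against untreated PA14 effluent.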

HEK293 = experiment: Cytotoxicity against HEK293 cells assessed as reduction in cell viability at 5 to 40 uM after 24 hrs by LDH release assay; assay type: cell-based; settings: human, hek293, 24 h; in short: as §1
Pseudomonas aeruginosa [7] = experiment: Antibiofilm activity against Pseudomonas aeruginosa PA14 assessed as dispersion of bacteria from biofilms at 20 uM after 18.5 hrs relative to control; assay type: functional
In short: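 PA14 biofilms pre-grown 2 days at 37°C in flow cells, then treated with 20 μM compound. Dispersed cells collected from chamber effluent at set times, plated on Pseudomonas Isolation Agar at 37°C, counted next day as CFU/mL. Fold change in viable dispersed cells calculated against untreated PA14 biofilms.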

Pseudomonas aeruginosa [8] = experiment: Inhibition of planktonic growth of Pseudomonas aeruginosa PA14 assessed as reduction of colony forming units after 24 hrs; assay type: organism-based
In short: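 Overnight PA14 cultures were diluted 1:100 with or without compound (0–160 μM) and incubated 24 h. Samples were then 10-fold serially diluted and plated on LB agar, grown overnight at 37°C, and CFU were counted.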

SMILES	MIC (Pseudomonas aeruginosa [4])	MIC (Pseudomonas aeruginosa [8])	Activity (Pseudomonas aeruginosa [1])	Activity (Pseudomonas aeruginosa [2])	Activity (Pseudomonas aeruginosa [3])	Activity (Pseudomonas aeruginosa [5])	Activity (RD)	Activity (Pseudomonas aeruginosa [6])	Activity (HEK293)	fold change (FC) (Pseudomonas aeruginosa [7])
CC1(C)CC(C(=O)N2CCN(c3cc4c(cc3F)c(=O)c(C(=O)O)cn4C3CC3)CC2)C(C)(C)N1[O] (stereo not drawn)	160 µM (≈ 79.9 µg/mL)	–	67%	67%	0%	–	–	–	–	–
CC1(C)CC(N2CCN(c3cc4c(cc3F)c(=O)c(C(=O)O)cn4C3CC3)CC2)CC(C)(C)N1[O]	–	–	–	80%	50%	<=95%	–	–	–	–
CC1(C)CC(C(=O)N2CCN(c3cc4c(cc3F)c(=O)c(C(=O)O)cn4C3CC3)CC2)CC(C)(C)N1[O]	312 µM (≈ 160 µg/mL)	–	37%	41%	6%	–	Non-Toxic	Active	Non-Toxic	–
CON1C(C)(C)c2ccc(C(=O)N3CCN(c4cc5c(cc4F)c(=O)c(C(=O)O)cn5C4CC4)CC3)cc2C1(C)C	> 284 µM	> 160 µM	53%	54%	2%	–	Non-Toxic	–	Non-Toxic	–

Second part, led by results:

MIC (Pseudomonas aeruginosa [4])	MIC (Pseudomonas aeruginosa [8])	SMILES	Activity (Pseudomonas aeruginosa [1])	Activity (Pseudomonas aeruginosa [2])	Activity (Pseudomonas aeruginosa [3])	Activity (Pseudomonas aeruginosa [5])	Activity (RD)	Activity (Pseudomonas aeruginosa [6])	Activity (HEK293)	fold change (FC) (Pseudomonas aeruginosa [7])
0.5 µM (≈ 0.166 µg/mL)	–	O=C(O)c1cn(C2CC2)c2cc(N3CCNCC3)c(F)cc2c1=O [CIPROFLOXACIN]	–	–	–	–	–	–	–	–
311 µM (≈ 160 µg/mL)	–	CON1C(C)(C)CC(C(=O)N2CCN(c3cc4c(cc3F)c(=O)c(C(=O)O)cn4C3CC3)CC2)C1(C)C (stereo not drawn)	24%	31%	9%	–	–	–	–	–
> 303 µM	–	CON1C(C)(C)CC(C(=O)N2CCN(c3cc4c(cc3F)c(=O)c(C(=O)O)cn4C3CC3)CC2)CC1(C)C	17%	30%	16%	–	Non-Toxic	–	Non-Toxic	0
